Experimental data taken from ChEMBL document CHEMBL2086296, “Synthesis of novel quinoline-2-one based chalcones of potential anti-tumor activity” (Eur J Med Chem, 2012).

Key:
MDA-MB-231 [1] = assay: (§1) Cytotoxicity against human MDA-MB-231 cells after 24 hrs by SRB assay; type: functional; conditions: MDA-MB-231, 24 h
Summary of the method: (§2)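 NCI 60-line screen. Cells in RPMI 1640 with 5% FBS and 2 mM L-glutamine, seeded at 5,000–40,000 cells/well by doubling time, then incubated 24 h at 37 °C, 5% CO2 before dosing. Time-zero plates fixed with TCA at drug addition. DMSO stocks diluted in medium with gentamicin to five concentrations, […]. Protein read by SRB staining. GI50, TGI and LC50 derived relative to control and time-zero.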

SK-MEL-5 [2] = assay: (§3) Cytotoxicity against human SK-MEL-5 cells after 24 hrs by SRB assay; type: functional; conditions: SK-MEL-5, 24 h; summary of the method: as §2
IGROV-1 [3] = assay: (§4) Cytotoxicity against human IGROV1 cells after 24 hrs by SRB assay; type: functional; conditions: IGROV-1, 24 h; summary of the method: as §2
ACHN = assay: Cytotoxicity against human ACHN cells after 24 hrs by SRB assay; type: functional; summary of the method: as §2
COLO 205 [4] = assay: (§5) Cytotoxicity against human COLO205 cells after 24 hrs by SRB assay; type: cell-based; conditions: colo 205, 24 h
Summary of the method: (§6)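 NCI 60-cell screen. Cells grown in RPMI 1640 with 5% FBS and 2 mM L-glutamine, seeded at 5,000–40,000 cells/well, preincubated 24 h at 37 °C in 5% CO2. Drug stock in DMSO, diluted in medium with gentamicin; five final concentrations, 100, 10, 1.0, 0.1 and […]. Time-zero plates were TCA-fixed. Protein read by SRB staining; GI50, TGI and LC50 taken relative to time-zero.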

HCC 2998 = assay: Cytotoxicity against human HCC2998 cells after 24 hrs by SRB assay; type: functional; conditions: HCC 2998, 24 h; summary of the method: as §2
UO-31 [5] = assay: (§7) Cytotoxicity against human UO31 cells after 24 hrs by SRB assay; type: functional; conditions: UO-31, 24 h
Summary of the method: (§8)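 NCI 60-cell screen. Cells are grown in RPMI 1640 with 5% FBS and 2 mM L-glutamine and seeded at 5,000–40,000 cells/well according to doubling time. They are preincubated 24 h at 37 °C in 5% CO2, and Tz plates are TCA-fixed at drug addition. Drug stock is in DMSO, diluted in medium with gentamicin, and tested at five concentrations (100, 10, 1.0, 0.1, […]). Protein is read by SRB staining. GI50, TGI and LC50 are derived relative to time-zero and control wells.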

SNB-19 = assay: Cytotoxicity against human SNB19 cells after 24 hrs by SRB assay; type: cell-based; conditions: snb-19, 24 h
Summary of the method: (§9)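 NCI 60-cell-line screen: cells grown in RPMI 1640 with 5% FBS and 2 mM L-glutamine, seeded at 5,000–40,000 cells/well by doubling time, and preincubated 24 h at 37 °C in 5% CO2. Time-zero plates were TCA-fixed. DMSO stocks were diluted in medium with gentamicin to five concentrations (100, 10, 1.0, 0.1, […]). Protein was read by SRB, and GI50, TGI and LC50 were derived against time-zero.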

IGROV-1 [6] = assay: as §4; type: cell-based; conditions: igrov-1, 24 h; summary of the method: as §6
SW-620 [7] = assay: (§10) Cytotoxicity against human SW620 cells after 24 hrs by SRB assay; type: cell-based; conditions: sw-620, 24 h; summary of the method: as §9
HT-29 = assay: Cytotoxicity against human HT-29 cells after 24 hrs by SRB assay; type: functional; conditions: HT-29, 24 h; summary of the method: as §2
MOLT-4 = assay: Cytotoxicity against human MOLT4 cells after 24 hrs by SRB assay; type: functional; conditions: MOLT-4, 24 h; summary of the method: as §2
UACC-62 [8] = assay: (§11) Cytotoxicity against human UACC62 cells after 24 hrs by SRB assay; type: cell-based; conditions: uacc-62, 24 h; summary of the method: as §9
M14 = assay: Cytotoxicity against human M14 cells after 24 hrs by SRB assay; type: cell-based; conditions: m14, 24 h; summary of the method: as §6
NCI-H522 = assay: Cytotoxicity against human NCI-H522 cells after 24 hrs by SRB assay; type: cell-based; conditions: nci-h522, 24 h; summary of the method: as §6
COLO 205 [9] = assay: as §5; type: functional; conditions: COLO 205, 24 h; summary of the method: as §2
SF-268 = assay: Cytotoxicity against human SF268 cells after 24 hrs by SRB assay; type: cell-based; conditions: sf-268, 24 h; summary of the method: as §6
SK-MEL-28 = assay: Cytotoxicity against human SK-MEL-28 cells after 24 hrs by SRB assay; type: cell-based; conditions: sk-mel-28, 24 h; summary of the method: as §6
MDA-MB-468 [10] = assay: (§12) Cytotoxicity against human MDA-MB-468 cells after 24 hrs by SRB assay; type: functional; conditions: MDA-MB-468, 24 h; summary of the method: as §2
HCT-15 = assay: Cytotoxicity against human HCT15 cells after 24 hrs by SRB assay; type: cell-based; conditions: hct-15, 24 h; summary of the method: as §6
UO-31 [11] = assay: as §7; type: cell-based; conditions: uo-31, 24 h; summary of the method: as §9
SF-295 = assay: Cytotoxicity against human SF295 cells after 24 hrs by SRB assay; type: cell-based; conditions: sf-295, 24 h; summary of the method: as §6
SK-MEL-2 = assay: Cytotoxicity against human SK-MEL-2 cells after 24 hrs by SRB assay; type: cell-based; conditions: sk-mel-2, 24 h; summary of the method: as §6
Malme-3M [12] = assay: (§13) Cytotoxicity against human MALME-3M cells after 24 hrs by SRB assay; type: functional; summary of the method: as §2
SW-620 [13] = assay: as §10; type: functional; conditions: SW-620, 24 h; summary of the method: as §8
MDA-MB-468 [14] = assay: as §12; type: cell-based; conditions: mda-mb-468, 24 h; summary of the method: as §6
SK-MEL-5 [15] = assay: as §3; type: cell-based; conditions: sk-mel-5, 24 h; summary of the method: as §6
RXF 393 = assay: Cytotoxicity against human RXF393 cells after 24 hrs by SRB assay; type: cell-based; conditions: rxf 393, 24 h; summary of the method: as §6
SR = assay: Cytotoxicity against human SR cells after 24 hrs by SRB assay; type: cell-based; summary of the method: as §9
UACC-62 [16] = assay: as §11; type: functional; conditions: UACC-62, 24 h; summary of the method: as §8
NCI-H322M [17] = assay: (§14) Cytotoxicity against human NCI-H322M cells after 24 hrs by SRB assay; type: cell-based; summary of the method: as §6
NCI-H226 = assay: Cytotoxicity against human NCI-H226 cells after 24 hrs by SRB assay; type: cell-based; conditions: nci-h226, 24 h; summary of the method: as §6
NCI-H322M [18] = assay: as §14; type: functional; summary of the method: as §2
Malme-3M [19] = assay: as §13; type: cell-based; summary of the method: as §6
NCI/ADR-RES = assay: Cytotoxicity against human NCI/ADR-RES cells after 24 hrs by SRB assay; type: cell-based; summary of the method: as §6
RPMI-8226 = assay: Cytotoxicity against human RPMI8226 cells after 24 hrs by SRB assay; type: cell-based; conditions: rpmi-8226, 24 h; summary of the method: as §6
MDA-MB-231 [20] = assay: as §1; type: cell-based; conditions: mda-mb-231, 24 h; summary of the method: as §6
OVCAR-4 [21] = assay: (§15) Cytotoxicity against human OVCAR4 cells after 24 hrs by SRB assay; type: functional; conditions: OVCAR-4, 24 h; summary of the method: as §2
786-0 = assay: Cytotoxicity against human 786-0 cells after 24 hrs by SRB assay; type: cell-based; conditions: 786-0, 24 h; summary of the method: as §6
SK-OV-3 = assay: Cytotoxicity against human SKOV3 cells after 24 hrs by SRB assay; type: cell-based; conditions: sk-ov-3, 24 h; summary of the method: as §9
OVCAR-4 [22] = assay: as §15; type: cell-based; conditions: ovcar-4, 24 h; summary of the method: as §6

## O=C(/C=C/c1cc2ccccc2[nH]c1=O)c1ccc(O)cc1
MDA-MB-231 [1]
  GI50: 2.31 µM
  TGI: 15 µM
SK-MEL-5 [2]
  GI50: 3.98 µM
  TGI: 13.3 µM
IGROV-1 [3]
  GI50: 4.35 µM
  TGI: 45.1 µM
ACHN
  GI50: 2.67 µM
  TGI: 8.86 µM
COLO 205 [4]
  LC50: 76.8 µM
HCC 2998
  GI50: 4.13 µM
  TGI: 22.3 µM
UO-31 [5]
  GI50: 4.38 µM
  TGI: 26.6 µM
SNB-19
  LC50: 50.6 µM
IGROV-1 [6]
  LC50: > 100 µM
SW-620 [7]
  LC50: > 100 µM
HT-29
  GI50: 3.61 µM
  TGI: 12.1 µM
MOLT-4
  GI50: 3.04 µM
  TGI: 9.91 µM
UACC-62 [8]
  LC50: 39.6 µM
M14
  LC50: > 100 µM
NCI-H522
  LC50: 6.36 µM
COLO 205 [9]
  GI50: 4.05 µM
  TGI: 19.7 µM
SF-268
  LC50: > 100 µM
SK-MEL-28
  LC50: 66.3 µM
MDA-MB-468 [10]
  GI50: 2.12 µM
  TGI: 5.3 µM
HCT-15
  LC50: > 100 µM
UO-31 [11]
  LC50: > 100 µM
SF-295
  LC50: > 100 µM
SK-MEL-2
  LC50: 48.3 µM
Malme-3M [12]
  GI50: 10.4 µM
  TGI: 33.6 µM
SW-620 [13]
  GI50: 1.89 µM
  TGI: 4.45 µM
MDA-MB-468 [14]
  LC50: 19.8 µM
SK-MEL-5 [15]
  LC50: 37.3 µM
RXF 393
  LC50: 6.33 µM
SR
  LC50: > 100 µM
UACC-62 [16]
  GI50: 2.88 µM
  TGI: 8.73 µM
NCI-H322M [17]
  LC50: 55.5 µM
NCI-H226
  LC50: 34.5 µM
NCI-H322M [18]
  GI50: 3.98 µM
  TGI: 16.8 µM
Malme-3M [19]
  LC50: > 100 µM
NCI/ADR-RES
  LC50: > 100 µM
RPMI-8226
  LC50: > 100 µM
MDA-MB-231 [20]
  LC50: > 100 µM

## O=C(/C=C/c1cc2ccccc2[nH]c1=O)/C=C/c1cc2ccccc2[nH]c1=O
MDA-MB-231 [1]
  GI50: 3.49 µM
  TGI: > 100 µM
SK-MEL-5 [2]
  GI50: 5.63 µM
  TGI: > 100 µM
OVCAR-4 [21]
  GI50: 2.06 µM
  TGI: > 100 µM
ACHN
  GI50: 2.49 µM
  TGI: > 100 µM
COLO 205 [4]
  LC50: > 100 µM
HCC 2998
  GI50: 0.839 µM
  TGI: 2.22 µM
SNB-19
  LC50: > 100 µM
SW-620 [7]
  LC50: > 100 µM
HT-29
  GI50: 0.483 µM
  TGI: 1.78 µM
MOLT-4
  GI50: 2.27 µM
  TGI: > 100 µM
UACC-62 [8]
  LC50: > 100 µM
M14
  LC50: > 100 µM
NCI-H522
  LC50: > 100 µM
786-0
  LC50: > 100 µM
COLO 205 [9]
  GI50: 2.89 µM
  TGI: > 100 µM
SF-268
  LC50: > 100 µM
SK-MEL-28
  LC50: > 100 µM
MDA-MB-468 [10]
  GI50: 1.58 µM
  TGI: 4.39 µM
HCT-15
  LC50: > 100 µM
SF-295
  LC50: > 100 µM
SK-OV-3
  LC50: > 100 µM
SK-MEL-2
  LC50: > 100 µM
SW-620 [13]
  GI50: 1 µM
  TGI: 3.92 µM
MDA-MB-468 [14]
  LC50: > 100 µM
SK-MEL-5 [15]
  LC50: > 100 µM
RXF 393
  LC50: 7.73 µM
OVCAR-4 [22]
  LC50: > 100 µM
SR
  LC50: > 100 µM
UACC-62 [16]
  GI50: 4.61 µM
  TGI: > 100 µM
NCI-H226
  LC50: > 100 µM
NCI/ADR-RES
  LC50: > 100 µM
RPMI-8226
  LC50: > 100 µM
MDA-MB-231 [20]
  LC50: > 100 µM
